Data on one compound can be found in ChEMBL document CHEMBL4014309, “Development of an Acrylate Derivative Targeting the NLRP3 Inflammasome for the Treatment of Inflammatory Bowel Disease” (J Med Chem, 2017).

The subject of data set [1] is Rattus norvegicus. Briefly: Anti-inflammatory activity in DNBS-induced Sprague-Dawley rat colitis model assessed as reduction in DNBS-induced IL-1beta levels in colon administered ig for 6 days simulatneously with 6 days of DNBS-challenge by ELISA. In kind it is functional.
Data set [2] deals with Rattus norvegicus. Description: Anti-inflammatory activity in DNBS-induced Sprague-Dawley rat colitis model assessed as DNBS-induced TNFalpha levels in colon at 50 mg/kg/day, ig for 6 days simulatneously with 6 days of DNBS-challenge by ELISA (reference value: 5.9 +/- 0.6 pg/mg). Format: functional.
The subject of data set [3] is Rattus norvegicus. Briefly: Anti-inflammatory activity in DNBS-induced Sprague-Dawley rat colitis model assessed as DNBS-induced IL-1beta levels in colon at 12.5 mg/kg/day, ig for 6 days simulatneously with 6 days of DNBS-challenge by ELISA (reference value: 22.3 +/- 2.9 ng/mg). In kind it is functional.
Data set [4] has as its target NACHT, LRR and PYD domains-containing protein 3 (Mus musculus) (UniProt Q8R4B8). Description: Inhibition of NLRP3 inflammasome in LPS-primed C57BL/6 mouse bone marrow derived macrophages assessed as reduction in ATP-induced IL-1beta production at 10 uM preincubated for 1 hr followed by stimulation with ATP measured after 30 mins by ELISA. The gist of the method:
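C57BL/6 bone marrow macrophages, differentiated with 20% L-cell medium, were primed with LPS (1 µg/mL, 3 h). They were then exposed to compound or vehicle for 1 h and stimulated with ATP (5 mM, 30 min). IL-1β released into the medium was measured by ELISA.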

The next data set has as its system Liver. Description: Drug metabolism in Sprague-Dawley rat liver microsomes assessed as formation of 2-(2-chlorobenzyl)acrylic acid at 100 uM at <1 min in presence of NADPH by UHPLC-MS analysis. Format: ADME, microsome.
The test system of data set [5] is Rattus norvegicus. Description: Anti-inflammatory activity in DNBS-induced Sprague-Dawley rat colitis model assessed as reduction in DNBS-induced increase in MPO levels in colon at 12.5 to 50 mg/kg/day, ig for 6 days simulatneously with 6 days of DNBS-challenge by ELISA. Format: functional, organism-based. The gist of the method: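 DNBS colitis (15 mg intrarectal in 50% ethanol) was treated by the intragastric route for 6 days from induction (1 mg/kg/day in 1% methylcellulose, or 12.5–50 mg/kg/day in olive oil). Colonic samples (30 mg) were taken adjacent and distal to the necrotic area, homogenized, and assayed for MPO by ELISA. Results are ng MPO per mg tissue, mean ± SEM, n = 10.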

Data set [6] has as its system Rattus norvegicus. Description: Antiinflammatory activity in DNBS-induced Sprague-Dawley rat colitis model assessed as reduction in DNBS-induced spleen weight increase by measuring increase in spleen weight at 25 mg/kg/day, ig administered as suspension in olive oil for 6 days simulatneously with 6 days of DNBS-challenge measured daily during compound dosing (reference value: 39.3%). In kind it is functional. The arrangement: scale not given: the % may be the effect or the level left. The procedure, abridged:
(§1)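 Spleen weight was used as an index of systemic inflammation. Rats had intrarectal DNBS (15 mg/0.25 mL 50% ethanol) and 6 days of intragastric dosing: 1 mg/kg/day in 1% methylcellulose, or 12.5–50 mg/kg/day in 0.2 mL olive oil. The spleen was weighed at sacrifice and expressed as percent increase versus control, n = 10.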

The test system of data set [7] is Rattus norvegicus. Briefly: Antiinflammatory activity in DNBS-induced Sprague-Dawley rat colitis model assessed as reduction in DNBS-induced spleen weight increase by measuring increase in spleen weight at 50 mg/kg/day, ig administered as suspension in olive oil for 6 days simulatneously with 6 days of DNBS-challenge measured daily during compound dosing (reference value: 39.3%). In kind it is functional. On the set-up: scale not given: the % may be the effect or the level left. The gist of the method:
as §1

The subject of data set [8] is Rattus norvegicus. Description: Anti-inflammatory activity in DNBS-induced Sprague-Dawley rat colitis model assessed as DNBS-induced TNFalpha levels in colon at 12.5 mg/kg/day, ig for 6 days simulatneously with 6 days of DNBS-challenge by ELISA (reference value: 5.9 +/- 0.6 pg/mg). In kind it is functional.
Data set [9] is described as follows: Cysteamine reactivity in PBS assessed as free compound level at pH 7.4 measured after 4 hrs by DTNB reagent based RP-UHPLC analysis. The procedure, abridged:
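The compound was reacted with excess cysteamine in pH 7.4 phosphate buffer with CH3CN cosolvent at 37 °C. Remaining compound was followed by UHPLC over 4 h, sampled at 30 min, 60 min and 4 h, and expressed as percent of starting concentration.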

Data set [10] deals with NACHT, LRR and PYD domains-containing protein 3 (Homo sapiens) (UniProt Q96P20). Briefly: Inhibition of recombinant YFP-tagged NLRP3 (unknown origin) expressed in HEK293 cells co-expressing luciferase assessed as initial conformational changes in protein by measuring increase in nigericin-induced decrease in intracellular K+ level at 10 to 100 uM measured after 24 hrs by BRET assay. Format: cell-based. The gist of the method: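 HEK293 cells stably expressing YFP-NLRP3-Luc were grown in DMEM with 10% FCS, plated on poly-L-lysine, and exposed to compound or vehicle (15 h per methods; 24 h per figure legend). Cells were washed, then BRET was read after adding coelenterazine-H (5 µM). Kinetics used nigericin (10 µM) in vehicle or high-K+ (140 mM) buffer. Slopes of three phases were taken; mean ± SEM, n = 5–12.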
Chain of NACHT, LRR and PYD domains-containing protein 3 (Homo sapiens) (Q96P20 whole entry, the tested form may be a part): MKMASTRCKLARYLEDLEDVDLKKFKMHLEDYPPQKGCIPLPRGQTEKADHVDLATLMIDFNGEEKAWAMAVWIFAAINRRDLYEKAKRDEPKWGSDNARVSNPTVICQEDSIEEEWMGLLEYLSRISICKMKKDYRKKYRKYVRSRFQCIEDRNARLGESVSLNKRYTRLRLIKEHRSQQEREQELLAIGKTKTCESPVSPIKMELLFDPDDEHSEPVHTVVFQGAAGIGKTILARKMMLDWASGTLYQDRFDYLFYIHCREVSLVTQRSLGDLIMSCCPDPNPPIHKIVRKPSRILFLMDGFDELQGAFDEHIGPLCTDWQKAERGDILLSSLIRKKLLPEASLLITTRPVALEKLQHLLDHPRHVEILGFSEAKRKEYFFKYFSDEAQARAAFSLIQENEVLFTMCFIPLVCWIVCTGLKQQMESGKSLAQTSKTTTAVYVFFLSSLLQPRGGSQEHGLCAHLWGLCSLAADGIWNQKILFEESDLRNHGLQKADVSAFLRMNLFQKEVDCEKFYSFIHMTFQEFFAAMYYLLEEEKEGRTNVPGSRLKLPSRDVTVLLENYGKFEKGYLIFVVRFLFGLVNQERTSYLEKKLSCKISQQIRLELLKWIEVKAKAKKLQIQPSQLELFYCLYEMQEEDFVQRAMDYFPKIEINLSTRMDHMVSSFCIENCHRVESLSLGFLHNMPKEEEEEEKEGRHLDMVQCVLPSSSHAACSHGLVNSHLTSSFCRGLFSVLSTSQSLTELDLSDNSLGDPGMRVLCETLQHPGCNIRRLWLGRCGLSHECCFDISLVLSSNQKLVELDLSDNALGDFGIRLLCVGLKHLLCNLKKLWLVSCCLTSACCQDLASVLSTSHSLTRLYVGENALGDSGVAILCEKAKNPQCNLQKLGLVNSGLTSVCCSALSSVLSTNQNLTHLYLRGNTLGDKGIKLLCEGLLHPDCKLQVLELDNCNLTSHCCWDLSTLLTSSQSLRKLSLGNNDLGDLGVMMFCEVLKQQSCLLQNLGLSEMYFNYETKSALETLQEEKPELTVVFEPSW

Data set [11] has the same target. Description: Inhibition of recombinant human NLRP3 ATPase assessed as hydrolysis of ATP preincubated for 15 mins followed by addition of ATP measured after 40 mins by ADP-Glo assay. The gist of the method: (§2)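 Human recombinant NLRP3 (0.105 µg) in 20 mM Tris-HCl pH 7.8, 133 mM NaCl, 20 mM MgCl2, 3 mM KCl, 0.56 mM EDTA, 0.5% DMSO. Compound (100 or 50 µM) was preincubated 15 min at 37 °C, then ATP (250 µM) was added for 40 min at 37 °C. ADP was read by ADP-Glo luminescence. Result is % inhibition vs vehicle; mean ± SEM, ≥3 experiments.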

For data set [12] the target is unchanged. Briefly: Inhibition of recombinant human NLRP3 ATPase assessed as hydrolysis of ATP at 100 uM preincubated for 15 mins followed by addition of ATP measured after 40 mins by ADP-Glo assay. The gist of the method: as §2
For another data set, the system named is Jejunum. Description: Drug metabolism in Sprague-Dawley rat jejunum assessed as 2-(2-chlorobenzyl)acrylic acid level at 12.5 mg as suspension in olive oil measured after 2 hrs by UHPLC-M. In kind it is ADME, tissue-based. As to conditions: in vivo.
Data set [13] in a line: Cysteamine reactivity of the compound in PBS assessed as second order rate constant for free cysteamine release at 250 uM and pH 7.4 after 90 mins by DTNB reagent based RP-UHPLC analysis. The procedure, abridged:
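Compound (250 µM) was mixed with equimolar cysteamine in pH 7.4 PBS containing 12.5% CH3CN at 37 °C. Free cysteamine was tracked with DTNB at several time points over 90 min. Second-order k2 came from 1/[CAM] = 1/[CAM]0 + kt, using 3–10 points per plot; mean ± SEM of ≥3 experiments.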

The nature of data set [14]: Stability of the compound in simulated intestinal fluid at 1.56 mg as suspension in olive oil and pH 7 after 2 hrs by UHPLC-MS analysis. The procedure, abridged: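 1.56 mg suspended in 100 µL olive oil, mixed with 100 µL SGF (pH 2, pepsin 3.2 mg/mL) for 2 h at 37 °C with shaking. Then 200 µL SIF (pH 7, pancreatin 2 mg/mL) was added for a further 2 h. Dedicated samples at 0, 30, 60 and 120 min were extracted with acetonitrile and analysed by UHPLC-MS. ≥3 repeats.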

Activity calls are given as the source filed them. The calls are words filed in the database; no cut-off is given here. A value given as a limit tells only on which side of the number the result lay.

Chain of NACHT, LRR and PYD domains-containing protein 3 (Mus musculus) (Q8R4B8 whole entry, the tested form may be a part): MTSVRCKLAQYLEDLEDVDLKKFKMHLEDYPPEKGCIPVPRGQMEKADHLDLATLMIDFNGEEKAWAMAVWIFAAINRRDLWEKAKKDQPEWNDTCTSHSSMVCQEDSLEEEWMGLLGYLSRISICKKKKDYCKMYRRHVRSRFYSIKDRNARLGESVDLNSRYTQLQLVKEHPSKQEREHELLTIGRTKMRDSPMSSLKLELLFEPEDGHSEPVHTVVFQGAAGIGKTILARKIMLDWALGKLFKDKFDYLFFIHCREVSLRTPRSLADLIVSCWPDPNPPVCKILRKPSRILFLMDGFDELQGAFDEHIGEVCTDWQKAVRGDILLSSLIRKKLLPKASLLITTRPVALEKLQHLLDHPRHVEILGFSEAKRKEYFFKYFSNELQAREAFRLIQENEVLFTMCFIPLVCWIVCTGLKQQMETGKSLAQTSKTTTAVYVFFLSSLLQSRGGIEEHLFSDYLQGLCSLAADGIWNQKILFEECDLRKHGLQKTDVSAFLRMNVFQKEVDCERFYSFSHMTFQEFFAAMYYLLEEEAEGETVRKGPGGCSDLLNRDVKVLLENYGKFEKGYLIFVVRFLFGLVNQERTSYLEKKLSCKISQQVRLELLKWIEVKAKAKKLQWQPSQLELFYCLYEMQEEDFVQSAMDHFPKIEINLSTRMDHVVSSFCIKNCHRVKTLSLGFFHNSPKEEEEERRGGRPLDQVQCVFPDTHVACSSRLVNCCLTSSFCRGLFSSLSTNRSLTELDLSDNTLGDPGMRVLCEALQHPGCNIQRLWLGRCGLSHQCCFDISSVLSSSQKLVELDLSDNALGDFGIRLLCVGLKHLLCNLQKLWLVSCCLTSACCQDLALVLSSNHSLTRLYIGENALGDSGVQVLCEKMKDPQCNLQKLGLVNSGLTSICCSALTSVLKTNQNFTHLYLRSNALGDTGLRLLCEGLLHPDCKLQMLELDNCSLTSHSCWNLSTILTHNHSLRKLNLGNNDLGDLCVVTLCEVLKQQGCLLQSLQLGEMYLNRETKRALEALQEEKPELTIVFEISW

For `C=C(Cc1ccccc1Cl)C(=O)OCC`, the Activity result in the data set with Rattus norvegicus [1] was “Dose-dependent effect”; with Rattus norvegicus [2], 2.7 pg/mg; in the data set on Rattus norvegicus [3] it was 16.4 ng/mg; in the data set with Rattus norvegicus [6], 4.3%; in the data set on Rattus norvegicus [7] it was 4.8%; in the data set with Rattus norvegicus [8], 3.5 pg/mg. Moreover, the inhibition result in data set [4] is “Active”. In addition, the Drug metabolism result is listed as “Metabolite_Detected” in the data set on Liver, “Metabolite_Detected” in the data set on Jejunum and “Metabolite not detected” in data set [13]. For the same compound, the outcome in the data set on Rattus norvegicus [5] was Active. Moreover, the Stability in [9] is 77.5%; in data set [14] it was > 99.5%. For the same compound, in data set [10], the inhibition result is “inactive”. In addition, the inhibition result in [11] is “Dose-dependent effect”; in [12], 52%.
